According to ChEMBL document CHEMBL3425484, “Novel N-benzenesulfonyl sophocarpinol derivatives as coxsackie B virus inhibitors” (ACS Med Chem Lett, 2015):

Experiments:
[1] = Cytotoxicity against african green monkey Vero cells assessed as inhibition of cell growth after 24 hrs by CPE assay; assay type: cell-based; conditions: chlorocebus sabaeus, read-out: TC50
[2] = tested on: Coxsackievirus; assay: Antiviral activity against Coxsackievirus B3 infected in african green monkey Vero cells assessed as reduction in viral-induced cytopathic effect; assay type: functional, organism-based
Procedure, shortened: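 Vero (African green monkey kidney) cells were infected with the CVB subtype and scored by viral cytopathogenic effect (CPE) reduction, with ribavirin as the positive control. IC50 is the concentration that inhibits CVB growth by 50%.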

[3] = Selectivity index, ratio of TC50 for african green monkey Vero cells to IC50 for Coxsackievirus B3 infected in african green monkey Vero cells; assay type: toxicity, cell-based; conditions: read-out: Selectivity Index
Procedure, shortened: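 SI is calculated as TC50 (50% inhibition of Vero cell growth) divided by IC50 (50% inhibition of the respective CVB subtype's growth, from the CPE assay in Vero cells, ribavirin as positive control).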

## N#Cc1ccccc1S(=O)(=O)N1C[C@@H]2CCCN3CCC[C@@H]([C@H]23)[C@H]1/C=C/CC(=O)O
[1]
  CC50 at 24 h: 466 µM
[2]
  IC50: 22.7 µM
[3]
  selectivity ratio: 20.5

## N#Cc1cccc(S(=O)(=O)N2C[C@@H]3CCCN4CCC[C@@H]([C@H]34)[C@H]2/C=C/CC(=O)O)c1
[1]
  CC50 at 24 h: 466 µM
[2]
  IC50: 13.1 µM
[3]
  selectivity ratio: 35.5

## O=C(O)C/C=C/[C@@H]1[C@H]2CCCN3CCC[C@@H](CN1S(=O)(=O)c1ccc(C(F)(F)F)cc1)[C@@H]23
[1]
  CC50 at 24 h: 1470 µM
[2]
  IC50: 33.7 µM
[3]
  selectivity ratio: 43.6

## O=C(O)C/C=C/[C@@H]1[C@H]2CCCN3CCC[C@@H](CN1S(=O)(=O)c1ccccc1C(F)(F)F)[C@@H]23
[1]
  CC50 at 24 h: 393 µM
[2]
  IC50: 11.1 µM
[3]
  selectivity ratio: 35.4

## COC(=O)C/C=C/[C@@H]1[C@H]2CCCN3CCC[C@@H](CN1S(=O)(=O)c1cccc(C#N)c1)[C@@H]23
[1]
  CC50 at 24 h: 72.4 µM
[2]
  IC50: 7.3 µM
[3]
  selectivity ratio: 9.9

## COC(=O)C/C=C/[C@@H]1[C@H]2CCCN3CCC[C@@H](CN1S(=O)(=O)c1ccccc1C#N)[C@@H]23
[1]
  CC50 at 24 h: 80.3 µM
[2]
  IC50: 8.92 µM
[3]
  selectivity ratio: 9

## COC(=O)C/C=C/[C@@H]1[C@H]2CCCN3CCC[C@@H](CN1S(=O)(=O)c1ccccc1C(F)(F)F)[C@@H]23
[1]
  CC50 at 24 h: 38.1 µM
[2]
  IC50: 11.9 µM
[3]
  selectivity ratio: 3.2

## N#Cc1ccccc1S(=O)(=O)N1C[C@@H]2CCCN3CCC[C@@H]([C@H]23)[C@H]1C/C=C/C(=O)O
[1]
  CC50 at 24 h: 466 µM
[2]
  IC50: > 155 µM

## N#Cc1ccc(S(=O)(=O)N2C[C@@H]3CCCN4CCC[C@@H]([C@H]34)[C@H]2C/C=C/C(=O)O)cc1
[1]
  CC50 at 24 h: > 466 µM
[2]
  IC50: 29.9 µM
[3]
  selectivity ratio: > 15.7

## O=C(O)/C=C/C[C@@H]1[C@H]2CCCN3CCC[C@@H](CN1S(=O)(=O)c1ccccc1C(F)(F)F)[C@@H]23
[1]
  CC50 at 24 h: 424 µM
[2]
  IC50: 27.2 µM
[3]
  selectivity ratio: 15.6

## COC(=O)C/C=C\[C@@H]1[C@H]2CCCN3CCC[C@@H](CN1S(=O)(=O)c1ccccc1C#N)[C@@H]23
[1]
  CC50 at 24 h: 289 µM
[2]
  IC50: 4.21 µM
[3]
  selectivity ratio: 68.7

## COC(=O)C/C=C\[C@@H]1[C@H]2CCCN3CCC[C@@H](CN1S(=O)(=O)c1ccc(C#N)cc1)[C@@H]23
[1]
  CC50 at 24 h: 292 µM
[2]
  IC50: 8.04 µM
[3]
  selectivity ratio: 36.3

## COC(=O)C/C=C\[C@@H]1[C@H]2CCCN3CCC[C@@H](CN1S(=O)(=O)c1cccc(C(F)(F)F)c1)[C@@H]23
[1]
  CC50 at 24 h: 198 µM
[2]
  IC50: 2.24 µM
[3]
  selectivity ratio: 88.3

## COC(=O)C/C=C\[C@@H]1[C@H]2CCCN3CCC[C@@H](CN1S(=O)(=O)c1ccc(C(F)(F)F)cc1)[C@@H]23
[1]
  CC50 at 24 h: 54.7 µM
[2]
  IC50: 8.17 µM
[3]
  selectivity ratio: 6.7

## COC(=O)C/C=C\[C@@H]1[C@H]2CCCN3CCC[C@@H](CN1S(=O)(=O)c1ccccc1[N+](=O)[O-])[C@@H]23
[1]
  CC50 at 24 h: 481 µM
[2]
  IC50: 5.23 µM
[3]
  selectivity ratio: 92.1

## COC(=O)C/C=C\[C@@H]1[C@H]2CCCN3CCC[C@@H](CN1S(=O)(=O)c1cccc([N+](=O)[O-])c1)[C@@H]23
[1]
  CC50 at 24 h: 112 µM
[2]
  IC50: 9.24 µM
[3]
  selectivity ratio: 12.1

## COC(=O)C/C=C\[C@@H]1[C@H]2CCCN3CCC[C@@H](CN1S(=O)(=O)c1ccc([N+](=O)[O-])cc1)[C@@H]23
[1]
  CC50 at 24 h: 186 µM
[2]
  IC50: 7.02 µM
[3]
  selectivity ratio: 26.4

## COC(=O)C/C=C\[C@@H]1[C@H]2CCCN3CCC[C@@H](CN1S(=O)(=O)c1cc(Br)c(Br)s1)[C@@H]23
[1]
  CC50 at 24 h: 21.1 µM
[2]
  IC50: 1.19 µM
[3]
  selectivity ratio: 17.7

## N#Cc1ccccc1S(=O)(=O)N1C[C@@H]2CCCN3CCC[C@@H]([C@H]23)[C@H]1/C=C\CC(=O)O
[1]
  CC50 at 24 h: 430 µM
[2]
  IC50: 27.6 µM
[3]
  selectivity ratio: 15.6
